ChEMBL document CHEMBL4007432, “Discovery and characterization of novel CYP1B1 inhibitors based on heterocyclic chalcones: Overcoming cisplatin resistance in CYP1B1-overexpressing lines” (Eur J Med Chem, 2017)
≈ marks a conversion by molar mass, not a printed value.

Key:
Cytochrome P450 1B1 [1] = biological target: T1, Cytochrome P450 1B1 (Homo sapiens, UniProt Q16678); assay: Inhibition of CYP1B1 in human A2780cis cells assessed as potentiation of cisplatin-induced cytotoxicity at 2 times CYP1B1 inhibitory IC50 by MTT assay; assay type: cell-based
T1 sequence (Q16678 whole entry): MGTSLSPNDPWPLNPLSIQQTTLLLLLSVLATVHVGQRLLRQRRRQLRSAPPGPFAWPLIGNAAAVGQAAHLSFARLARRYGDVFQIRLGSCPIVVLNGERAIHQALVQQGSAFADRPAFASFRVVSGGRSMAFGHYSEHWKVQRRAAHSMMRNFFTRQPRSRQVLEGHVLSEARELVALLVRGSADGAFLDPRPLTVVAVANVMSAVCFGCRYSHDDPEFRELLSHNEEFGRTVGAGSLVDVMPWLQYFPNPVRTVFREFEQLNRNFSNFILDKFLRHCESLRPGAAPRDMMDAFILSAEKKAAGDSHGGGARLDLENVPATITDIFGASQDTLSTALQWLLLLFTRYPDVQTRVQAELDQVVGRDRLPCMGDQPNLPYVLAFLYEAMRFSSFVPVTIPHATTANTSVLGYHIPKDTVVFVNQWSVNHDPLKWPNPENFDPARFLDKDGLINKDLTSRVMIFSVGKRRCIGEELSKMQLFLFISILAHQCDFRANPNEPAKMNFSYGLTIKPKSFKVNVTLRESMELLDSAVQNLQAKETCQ

[2] = Solubility of the compound in pH 7.4 PBS buffer; assay type: physicochemical
[3] = Solubility of the compound in pH 1.2 simulated gastric fluid; assay type: physicochemical
[4] = Solubility of the compound in pH 6.8 simulated intestinal fluid; assay type: physicochemical
Cytochrome P450 1B1 [5] = biological target: T1, Cytochrome P450 1B1; assay: Inhibition of human liver CYP1B1 expressed in HEK293 cells using 7-ethoxyresorufin as substrate preincubated for 30 mins followed by substrate addition measured after 60 mins by fluorescence assay; assay type: cell-based
In short: (§1)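 HEK293 cells adapted to suspension were lipid-transfected with pCDM/hCYP1B1, used 24–48 h later and resuspended at 4×10^6/mL. Wells of 100–200×10^3 cells, in triplicate, were preincubated with compound (1 nM–30 µM) for 30 min at 37 °C, 8% CO2. Substrate followed: 7-ER at 5 µM or CEC. Fluorescence was read over 60 min and IC50 obtained by sigmoidal fit.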

Cytochrome P450 1B1 [6] = biological target: T1, Cytochrome P450 1B1; assay: Inhibition of human liver CYP1B1 expressed in HEK293 cells using CEC as substrate preincubated for 30 mins followed by substrate addition measured after 60 mins by fluorescence assay; assay type: cell-based; in short: as §1
Cytochrome P450 1B1 [7] = biological target: T1, Cytochrome P450 1B1; assay: Inhibition of human liver CYP1B1 expressed in Saccharomyces cerevisiae YY7 cells using 7-ethoxyresorufin as substrate after 10 mins by fluorescence assay; assay type: cell-based
In short: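 Live S. cerevisiae YY7 carrying human CYP1B1 was grown in YP-galactose. Cells were harvested 16–20 h after induction, washed in TE (pH 7.4) and diluted 1:10.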

Cytochrome P450 1B1 [8] = biological target: T1, Cytochrome P450 1B1; assay: Inhibition of human liver CYP1B1 expressed in Saccharomyces cerevisiae YY7 microsomal membranes using 7-ethoxyresorufin as substrate after 10 mins by fluorescence assay
In short: (§2)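 Yeast microsomes (YY7 strain carrying human reductase) held 0.5 pmol CYP with an NADP+/glucose-6-phosphate/G6PDH regenerating system in KPi. Fluorogenic substrate per isoform: 7-ER, CEC, EOMCC or DBF. Six serial 1:20 dilutions were tested, DMSO ≤0.5%. Reactions ran 10 min at 37 °C and were stopped with Tris-acetonitrile. Endpoint fluorescence (530/590 nm for resorufin) was fitted by 4-parameter sigmoid. Triplicate, ≥3 experiments.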

Cytochrome P450 1A1 = biological target: T2, Cytochrome P450 1A1 (Homo sapiens, UniProt P04798); assay: Inhibition of human liver CYP1A1 expressed in Saccharomyces cerevisiae YY7 microsomal membranes using 7-ethoxyresorufin as substrate after 10 mins by fluorescence assay; assay type: ADME, Microsomal Membrane; in short: as §2
T2 sequence (P04798 whole entry): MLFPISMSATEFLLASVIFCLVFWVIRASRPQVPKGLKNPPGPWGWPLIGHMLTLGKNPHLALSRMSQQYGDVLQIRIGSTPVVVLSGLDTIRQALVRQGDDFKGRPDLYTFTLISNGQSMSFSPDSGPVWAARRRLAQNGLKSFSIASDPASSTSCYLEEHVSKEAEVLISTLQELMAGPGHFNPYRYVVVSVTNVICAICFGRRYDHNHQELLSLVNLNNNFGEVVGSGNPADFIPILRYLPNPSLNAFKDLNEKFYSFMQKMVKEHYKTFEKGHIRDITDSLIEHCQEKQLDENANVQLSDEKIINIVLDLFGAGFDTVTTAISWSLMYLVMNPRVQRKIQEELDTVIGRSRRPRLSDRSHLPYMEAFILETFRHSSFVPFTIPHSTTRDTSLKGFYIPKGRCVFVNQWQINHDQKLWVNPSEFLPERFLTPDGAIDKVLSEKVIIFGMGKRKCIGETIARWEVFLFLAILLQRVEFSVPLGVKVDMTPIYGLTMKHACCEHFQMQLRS

Cytochrome P450 1A2 = biological target: T3, Cytochrome P450 1A2 (Homo sapiens, UniProt P05177); assay: Inhibition of human liver CYP1A2 expressed in Saccharomyces cerevisiae YY7 microsomal membranes using CEC as substrate after 10 mins by fluorescence assay; assay type: ADME, Microsomal Membrane; in short: as §2
T3 sequence (P05177 whole entry): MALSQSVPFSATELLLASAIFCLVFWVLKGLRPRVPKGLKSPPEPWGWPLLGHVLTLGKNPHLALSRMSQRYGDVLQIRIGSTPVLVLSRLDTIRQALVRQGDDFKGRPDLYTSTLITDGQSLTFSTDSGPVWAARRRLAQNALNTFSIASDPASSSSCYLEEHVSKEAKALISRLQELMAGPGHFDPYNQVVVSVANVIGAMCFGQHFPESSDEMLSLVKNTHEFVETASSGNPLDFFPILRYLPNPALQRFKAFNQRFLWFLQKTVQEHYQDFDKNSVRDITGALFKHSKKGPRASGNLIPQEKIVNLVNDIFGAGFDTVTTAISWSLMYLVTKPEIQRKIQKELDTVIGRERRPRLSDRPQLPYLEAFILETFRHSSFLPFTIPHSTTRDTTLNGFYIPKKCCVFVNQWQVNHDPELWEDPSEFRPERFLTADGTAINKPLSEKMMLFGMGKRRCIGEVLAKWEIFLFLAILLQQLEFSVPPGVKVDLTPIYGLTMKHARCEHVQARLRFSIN

Cytochrome P450 3A4 = Cytochrome P450 3A4 (Homo sapiens, UniProt P08684); assay: Inhibition of human liver CYP3A4 expressed in Saccharomyces cerevisiae YY7 microsomal membranes using DBF as substrate after 10 mins by fluorescence assay; assay type: ADME, Microsomal Membrane
Chain of Cytochrome P450 3A4 (P08684 whole entry): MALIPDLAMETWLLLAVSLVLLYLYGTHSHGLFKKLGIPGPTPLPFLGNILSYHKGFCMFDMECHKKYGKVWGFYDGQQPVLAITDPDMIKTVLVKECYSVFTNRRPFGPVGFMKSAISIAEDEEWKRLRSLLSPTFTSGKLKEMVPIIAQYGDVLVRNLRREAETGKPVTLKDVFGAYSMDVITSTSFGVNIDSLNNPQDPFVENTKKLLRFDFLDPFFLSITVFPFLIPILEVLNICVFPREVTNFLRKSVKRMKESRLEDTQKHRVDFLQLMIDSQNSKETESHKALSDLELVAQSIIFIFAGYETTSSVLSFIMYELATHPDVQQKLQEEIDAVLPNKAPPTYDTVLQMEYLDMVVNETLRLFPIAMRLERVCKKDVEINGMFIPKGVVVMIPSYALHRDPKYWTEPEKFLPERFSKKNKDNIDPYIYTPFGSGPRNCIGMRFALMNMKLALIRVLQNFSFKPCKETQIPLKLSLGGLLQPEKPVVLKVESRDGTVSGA

Cytochrome P450 2D6 = Cytochrome P450 2D6 (Homo sapiens, UniProt P10635); assay: Inhibition of human liver CYP2D6 expressed in Saccharomyces cerevisiae YY7 microsomal membranes using EOMCC as substrate after 10 mins by fluorescence assay; assay type: ADME, Microsomal Membrane; in short: as §2
Chain of Cytochrome P450 2D6 (P10635 whole entry): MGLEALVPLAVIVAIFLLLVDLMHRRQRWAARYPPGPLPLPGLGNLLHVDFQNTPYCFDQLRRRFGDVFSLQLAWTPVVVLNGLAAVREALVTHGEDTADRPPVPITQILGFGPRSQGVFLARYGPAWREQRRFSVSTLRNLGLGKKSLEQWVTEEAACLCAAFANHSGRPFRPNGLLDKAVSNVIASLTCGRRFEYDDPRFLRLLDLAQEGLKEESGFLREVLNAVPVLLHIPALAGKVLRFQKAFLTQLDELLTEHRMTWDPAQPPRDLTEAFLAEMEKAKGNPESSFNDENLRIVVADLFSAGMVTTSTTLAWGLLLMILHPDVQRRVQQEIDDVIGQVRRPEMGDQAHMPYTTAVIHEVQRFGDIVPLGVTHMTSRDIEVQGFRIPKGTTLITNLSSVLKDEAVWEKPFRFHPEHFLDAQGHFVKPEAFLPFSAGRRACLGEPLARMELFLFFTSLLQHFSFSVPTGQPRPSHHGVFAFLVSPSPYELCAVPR

Cytochrome P450 2C9 = Cytochrome P450 2C9 (Homo sapiens, UniProt P11712); assay: Inhibition of human liver CYP2C9 expressed in Saccharomyces cerevisiae YY7 microsomal membranes using DBF as substrate after 10 mins by fluorescence assay; assay type: ADME, Microsomal Membrane
Chain of Cytochrome P450 2C9 (P11712 whole entry): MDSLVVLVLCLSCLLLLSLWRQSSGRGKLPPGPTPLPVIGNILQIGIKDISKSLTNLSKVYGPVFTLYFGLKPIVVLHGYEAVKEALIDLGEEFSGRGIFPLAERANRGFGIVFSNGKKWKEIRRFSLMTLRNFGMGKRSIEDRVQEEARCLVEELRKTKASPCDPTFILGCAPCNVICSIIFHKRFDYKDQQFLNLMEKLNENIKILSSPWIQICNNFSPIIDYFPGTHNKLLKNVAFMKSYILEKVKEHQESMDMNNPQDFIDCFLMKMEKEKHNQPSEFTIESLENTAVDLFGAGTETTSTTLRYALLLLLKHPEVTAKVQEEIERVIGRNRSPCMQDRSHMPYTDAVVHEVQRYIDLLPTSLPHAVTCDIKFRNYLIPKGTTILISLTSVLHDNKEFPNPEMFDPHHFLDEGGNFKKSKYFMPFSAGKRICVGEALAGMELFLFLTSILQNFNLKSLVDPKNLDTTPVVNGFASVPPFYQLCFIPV

Cytochrome P450 2C19 = Cytochrome P450 2C19 (Homo sapiens, UniProt P33261); assay: Inhibition of human liver CYP2C19 expressed in Saccharomyces cerevisiae YY7 microsomal membranes using DBF as substrate after 10 mins by fluorescence assay; assay type: ADME, Microsomal Membrane
Chain of Cytochrome P450 2C19 (P33261 whole entry): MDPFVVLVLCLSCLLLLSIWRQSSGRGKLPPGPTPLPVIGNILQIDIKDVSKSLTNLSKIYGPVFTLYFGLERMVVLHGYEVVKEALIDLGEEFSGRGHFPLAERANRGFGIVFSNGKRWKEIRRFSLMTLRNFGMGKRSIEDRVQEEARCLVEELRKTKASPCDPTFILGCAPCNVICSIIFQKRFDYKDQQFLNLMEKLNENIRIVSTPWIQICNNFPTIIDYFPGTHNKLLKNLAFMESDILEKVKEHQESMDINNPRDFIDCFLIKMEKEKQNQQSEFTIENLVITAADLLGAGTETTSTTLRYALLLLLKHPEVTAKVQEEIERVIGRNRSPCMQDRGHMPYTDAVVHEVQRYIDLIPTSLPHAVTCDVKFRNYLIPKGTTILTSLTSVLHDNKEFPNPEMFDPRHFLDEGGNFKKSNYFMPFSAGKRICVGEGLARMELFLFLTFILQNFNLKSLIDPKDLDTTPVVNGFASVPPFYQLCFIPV

Cytochrome P450 1B1 [9] = biological target: T1, Cytochrome P450 1B1; assay: Inhibition of human liver CYP1B1 expressed in Saccharomyces cerevisiae YY7 microsomal membranes at 5 to 10 uM using 7-ethoxyresorufin as substrate after 10 mins by fluorescence assay
In short: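 Single-concentration screen on CYP1B1 yeast microsomes at 5 µM (10 µM per methods), with 7-ER under the regenerating-system endpoint format: 10 min at 37 °C. Percentage inhibition versus a DMSO control; each compound tested twice.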

CYP1B1 = biological target: T4, CYP1B1 (Homo sapiens, UniProt Q16678); assay: Inhibition of human liver CYP1B1 expressed in Saccharomyces cerevisiae YY7 microsomal membranes at 1 uM using 7-ethoxyresorufin as substrate after 10 mins by fluorescence assay relative to control; conditions: probe 7-ethoxyresorufin
T4 sequence (Q16678 whole entry): T1 sequence (Q16678 whole entry)

SMILES	inhibition (INH) (Cytochrome P450 1B1 [1])	solubility [2]	solubility [3]	solubility [4]	IC50 (Cytochrome P450 1B1 [5])	IC50 (Cytochrome P450 1B1 [6])	IC50 (Cytochrome P450 1B1 [7])	IC50 (Cytochrome P450 1B1 [8])	IC50 (Cytochrome P450 1A1)	IC50 (Cytochrome P450 1A2)	IC50 (Cytochrome P450 3A4)	IC50 (Cytochrome P450 2D6)	IC50 (Cytochrome P450 2C9)	IC50 (Cytochrome P450 2C19)	inhibition (INH) (Cytochrome P450 1B1 [9])	inhibition at 10 min, 1 µM (CYP1B1)
O=C(/C=C/c1ccc2ccccc2c1)c1cccnc1	Not Active	14.5 µg/mL (≈ 56 µM)	68.6 µg/mL (≈ 264 µM)	0.45 µg/mL (≈ 1.74 µM)	53 nM	4 nM	64 nM	10 nM	742 nM	1200 nM	18000 nM	10000 nM	> 20000 nM	> 20000 nM	Active	
COc1ccc2cc(C(=O)/C=C/c3cccnc3)ccc2c1	Not Active	20.1 µg/mL (≈ 69.4 µM)	538 µg/mL (≈ 1860 µM)	0.27 µg/mL (≈ 0.933 µM)	8 nM	4 nM	65 nM	9 nM	795 nM	1200 nM		5000 nM	> 20000 nM	> 20000 nM	Active	
O=c1cc(-c2ccccc2)oc2c1ccc1ccccc12 [ALPHA-NAPHTHOFLAVONE]		6.85 µg/mL (≈ 25.2 µM)	6.45 µg/mL (≈ 23.7 µM)	0.58 µg/mL (≈ 2.13 µM)											Active	> 80%
